Data set [1] concerns Plasmodium falciparum. As to the kind of experiment: Growth inhibition of chloroquine-sensitive Plasmodium falciparum 3D7 infected in human RBC at 40 uM after 72 hrs by DAPI staining based confocal microscopic method relative to control. To be noted: 3D7, 72 h, read-out: GI. The format is functional.
The subject of a further data set is MDA-MB-231. As to the kind of experiment: Growth inhibition of human MDA-MB-231 cells after 72 hrs by alamar blue assay. Format: functional, cell-based. To be noted: MDA-MB-231, 72 h. The method, boiled down: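 MDA-MB-231 cells grown in DMEM with 10% FBS, 2 mM L-glutamine, penicillin and streptomycin at 37 °C, 5% CO2. Seeded at 10 000 cells/well, preincubated 24 h, then exposed to 100−0.1 μg/mL for 72 h; vehicle 0.1% or 1.0% DMSO. Alamar Blue read by absorbance at 570 nm (600 nm reference). Six replicates, expressed as % of vehicle control.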
For orientation: Resazurin is reduced to fluorescent resorufin, in cell work by metabolically active cells.

The next data set has as its system Krebs2. As to the kind of experiment: Inhibition of cap/HCV-mediated translation in mouse Krebs2 cell free extract expressing FF/HCV/IRES-Ren mRNA reporter transcript assessed as reduction in luciferase production at 20 uM after 60 mins. The format is functional. The method, boiled down:
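Krebs-2 in vitro translation extracts programmed with bicistronic firefly-HCV IRES-Renilla luciferase mRNA. Compounds at 10 mM DMSO stock, diluted to 200 μM in water before addition. Reactions incubated 60 min at 30 °C, then both luciferase activities read. Firefly signal reports cap-dependent translation; Renilla signal reports HCV IRES translation.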

In data set [2] the test system is Plasmodium falciparum. The data set is described as follows: Antimalarial activity against chloroquine-sensitive Plasmodium falciparum 3D7 infected in human RBC after 72 hrs by DAPI staining based confocal microscopic method. To be noted: 3D7, 72 h. The format is functional. The method in brief:
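Triplicate runs, n = 3. Percent inhibition plotted against log dose, and IC50 fitted by nonlinear regression with variable slope. An initial single-point screen was run at 20 μM final concentration.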

The test system of data set [3] is Plasmodium falciparum. As to the kind of experiment: Growth inhibition of chloroquine-sensitive Plasmodium falciparum 3D7 infected in human RBC at 20 uM after 72 hrs by DAPI staining based confocal microscopic method relative to control. Format: functional. To be noted: 3D7, 72 h, read-out: GI.
In data set [4] the test system is Plasmodium falciparum. The data set is described as follows: Antimalarial activity against chloroquine-resistant Plasmodium falciparum Dd2 infected in human RBC after 72 hrs by DAPI staining based confocal microscopic method. The following applies: Dd2, 72 h. The format is functional. The method in brief:
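Triplicate runs, n = 3. Percent inhibition plotted against log dose, and IC50 fitted by nonlinear regression with variable slope. […] An initial single-point screen was run at 20 μM final concentration.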

A further data set concerns HEK293. As to the kind of experiment: Growth inhibition of HEK293 cells after 72 hrs by PrestoBlue staining based fluorescence assay. The format is cell-based. To be noted: Homo sapiens, HEK293, 72 h. The method, boiled down:
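HEK293 cytotoxicity IC50s: percent inhibition plotted against log dose and fitted by nonlinear regression (variable slope). Experiments run in triplicate (n = 3).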

A short description of data set [5]: Selectivity index, ratio of IC50 for HEK293 cells to IC50 for chloroquine-sensitive Plasmodium falciparum 3D7 infected in human RBC. Format: toxicity. The following applies: HEK293 cells versus Plasmodium falciparum 3D7 in human RBC, read-out: Ratio IC50. The method in brief:
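Selectivity index computed as the HEK293 IC50 divided by the P. falciparum 3D7 IC50, compared against puromycin as a nonselective standard.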

Data set [6] is described as follows: Growth inhibition of HEK293 cells at 20 uM after 72 hrs by PrestoBlue staining based fluorescence assay relative to control. Format: cell-based. The following applies: human, read-out: GI.
Data set [7] can be described thus: Selectivity index, ratio of growth inhibitory effect against HEK293 cells at 20 uM to IC50 for chloroquine-sensitive Plasmodium falciparum 3D7 infected in human RBC. The format is toxicity, cell-based. The following applies: HEK293 cells versus Plasmodium falciparum 3D7 in human RBC, read-out: Selectivity Index.
In data set [8] the test system is Plasmodium falciparum. As to the kind of experiment: Growth inhibition of chloroquine-resistant Plasmodium falciparum Dd2 infected in human RBC at 40 uM after 72 hrs by DAPI staining based confocal microscopic method relative to control. The format is functional. To be noted: Dd2, 72 h, read-out: GI. The method in brief:
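Percentage growth inhibition was read at 40 μM, a single concentration. The value is the mean of at least two independent measurements.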

Data set [9] can be described thus: Growth inhibition of HEK293 cells at 40 uM after 72 hrs by PrestoBlue staining based fluorescence assay relative to control. The format is cell-based. To be noted: human, read-out: GI.

Activity calls are given as the source filed them. The calls are words filed in the database; no cut-off is given here. Some results are limits rather than exact numbers.

As a reminder, the IC50 is the concentration needed to halve the response being measured. Low readings indicate inhibition by little substance, high ones a need for much substance. Regarding `O=Cc1cccc(O)c1` [3-HYDROXYBENZALDEHYDE], the inhibition of growth at 40 µM in the data set on Plasmodium falciparum [1] was determined as 25%. In the data set with MDA-MB-231, this compound registered an IC50 of 8200 nM. Besides, the inhibition result in the data set on Krebs2 was “inactive”.
Regarding `CC(=O)O[C@@H]1C=C[C@H](O)[C@@H](O)/C1=C/OC(=O)c1ccccc1`, the IC50 in the data set on Plasmodium falciparum [2] amounted to 200 nM; in the data set on Plasmodium falciparum [4], 480 nM; with HEK293, 2700 nM; in the data set on MDA-MB-231 it was 30 nM. The inhibition of growth at 20 µM in the data set with Plasmodium falciparum [3] is not below 90%. For the same compound, in data set [5], the selectivity ratio is 14. The inhibition result in the data set on Krebs2 was “inactive”.
On to `CC(=O)O[C@@H]1C=C[C@@H](OC(=O)c2ccccc2)[C@@](O)(COC(=O)c2ccccc2)[C@H]1OC(C)=O`, for which, in the data set with Plasmodium falciparum [1], the inhibition of growth at 40 µM stood at 99%. Further, the IC50 in the data set with MDA-MB-231 came to 2100 nM. In addition, the inhibition result in the data set with Krebs2 was “inactive”.
For the compound `C[C@H]1[C@@H](O)O[C@@H]2O[C@@]3(C)CC[C@H]4[C@H](C)CC[C@@H]1[C@@]24OO3` [ARTENIMOL], the IC50 in the data set on Plasmodium falciparum [2] turned out to be 0.11 nM; in the data set on Plasmodium falciparum [4], 0.15 nM. Besides, the inhibition at 72 h, 20 µM in data set [6] came out at 50%. Also, the selectivity ratio at 20 µM in data set [7] was more than 22.
With `COc1ccc(C[C@H](N)C(=O)N[C@H]2[C@@H](O)[C@H](n3cnc4c(N(C)C)ncnc43)O[C@@H]2CO)cc1` [PUROMYCIN], the midpoint of inhibition in the data set with Plasmodium falciparum [2], the IC50, lay at 23 nM. Further, the selectivity ratio in data set [5] was 15.9.
Consider `O=C(OCc1cc(O)ccc1O)c1ccccc1`, for which, in the data set with Plasmodium falciparum [1], the inhibition of growth at 40 µM stood at 67%. The same compound displayed an IC50 with MDA-MB-231 of 90 nM.
Turning to `CC(=O)O[C@H]1C=C[C@H](O)[C@@](O)(COC(=O)c2ccccc2)[C@@H]1OC(C)=O`, in the data set on Plasmodium falciparum [1], the inhibition of growth at 40 µM came to 54%. Further, in the data set on MDA-MB-231, it took 2700 nM to reach half-maximal inhibition (IC50). For the same compound, the inhibition entry in the data set with Krebs2 was “inactive”.
In the same order, the values of `CC(=O)O[C@H]1C=C[C@H](Cl)[C@](O)(COC(=O)c2ccccc2)[C@@H]1O` are 95%, 450 nM and “inactive”.
As to `CC(=O)O[C@H](OC(=O)c1ccccc1)[C@@]12C=C[C@@H](c3ccc(C=O)cc31)[C@H](O)[C@H]2OC(C)=O`, the inhibition of growth at 40 µM in the data set with Plasmodium falciparum [1] turned out to be 98%.
Take `CC(=O)O[C@H](/C=C1/C=CC(=O)O1)COC(=O)c1ccccc1`: the IC50 in the data set on Plasmodium falciparum [2] was 6670 nM. Besides, the inhibition of growth at 20 µM in the data set on Plasmodium falciparum [3] is not below 90%. Moreover, in the data set on Plasmodium falciparum [8], the inhibition of growth at 40 µM worked out at 100%. Further, the inhibition at 72 h, 40 µM in [9] was 100%. In addition, the inhibition result with Krebs2 was “inactive”.
Take `C[C@H]1[C@H](OC(=O)CCC(=O)O)O[C@@H]2O[C@@]3(C)CC[C@H]4[C@H](C)CC[C@@H]1[C@@]24OO3` [ARTESUNATE]: the IC50 in the data set on Plasmodium falciparum [2] stood at 0.48 nM. Besides, the inhibition at 72 h, 20 µM in [6] came to 75%. For the same compound, in [7], the selectivity ratio at 20 µM is more than 22.
As to `CCc1nc(N)nc(N)c1-c1ccc(Cl)cc1` [PYRIMETHAMINE], in the data set with HEK293, half-maximal inhibition (IC50) was put at 4200 nM.
Consider `COc1ccc2nc3cc(Cl)ccc3c(Nc3cc(CN4CCCC4)c(O)c(CN4CCCC4)c3)c2n1` [PYRONARIDINE], for which the IC50 in the data set on HEK293 turned out to be 1800 nM. The selectivity ratio in data set [5] is 494.
Take `CC(=O)O[C@@H]1C=C[C@H](O)[C@@H](OC(C)=O)/C1=C/OC(=O)c1ccccc1`: the concentration for half-maximal inhibition (IC50) in the data set with Plasmodium falciparum [2] was 620 nM; in the data set on Plasmodium falciparum [4], 3400 nM; with HEK293, 2400 nM; with MDA-MB-231 it was 290 nM. Moreover, the inhibition of growth at 20 µM with Plasmodium falciparum [3] was not below 90%. The selectivity ratio in data set [5] is 4. In addition, the inhibition result with Krebs2 was “inactive”.
As to `O=C1C=C/C(=C/[C@@H](O)COC(=O)c2ccccc2)O1`, the inhibition of growth at 40 µM with Plasmodium falciparum [1] came to 92%. The compound further had an IC50 in the data set with MDA-MB-231 of 240 nM.
For `CC(=O)OC[C@]1(O)[C@H](OC(=O)c2ccccc2)C=C[C@@H](OC(C)=O)[C@@H]1O`, the inhibition entry in the data set with Krebs2 was “inactive”.
In the case of `CC(=O)O[C@H]1C=C[C@H](Cl)[C@@](O)(COC(=O)c2ccccc2)[C@@H]1O`, the inhibition of growth at 40 µM with Plasmodium falciparum [1] was 72%. In the data set on MDA-MB-231, this compound registered an IC50 of 120 nM. In the data set with Krebs2, the inhibition entry is “inactive”.
Regarding `CC(=O)OC(OC(=O)c1ccccc1)C1=CC=C[C@H](O)[C@H]1OC(C)=O` (stereo partly drawn), the IC50 in the data set on Plasmodium falciparum [2] was determined as 1200 nM; in the data set on Plasmodium falciparum [4], 2200 nM; with HEK293 it was 3600 nM; with MDA-MB-231, 290 nM. For the same compound, the inhibition of growth at 20 µM in the data set on Plasmodium falciparum [3] was not below 90%. The selectivity ratio in data set [5] was found to be 3.

(Values after ChEMBL document CHEMBL4004787, “Polyoxygenated Cyclohexenes and Other Constituents of Cleistochlamys kirkii Leaves” (J Nat Prod, 2017).)
